13 compounds from ChEMBL document CHEMBL1151446, “The PhoQ-activating potential of antimicrobial peptides contributes to antimicrobial efficacy and is predictive of the induction of bacterial resistance” (2007) can be followed below.

Values after ≈ are worked out from the molar mass of the structure shown. Active and inactive are the calls of the source. Where a SMILES comes first, the peptide text is derived from it.

Test [1] concerns Salmonella enterica subsp. enterica. In words: Antibacterial activity against wild type Salmonella enterica serovar Typhimurium ATCC 14028 after 16 hrs by modified twofold broth microdilution method. The conditions noted are these: ATCC 14028, 16 h. Type of test: functional, Salmonella enterica subsp. enterica serovar Typhimurium. The essentials: (§1)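 Broth microdilution MBC assay: 5 × 10^5 bacteria/ml in LB with a linear gradient of peptide concentrations. Peptide dilutions were made fresh in 0.2% BSA, 0.01% acetic acid and added after the inoculum. Plates were incubated at 37°C for 16 h, then spotted onto LB agar. MBC was the lowest concentration with no growth, averaged over at least three trials.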
In general terms: Dilution methods test growth across graded concentrations, often in twofold steps.

The test system is the same in test [2]. In words: Antibacterial activity against bacterial sensory kinase PhoQ deficient Salmonella enterica serovar Typhimurium CS009 after 16 hrs by modified twofold broth microdilution method. It counts as functional, Salmonella enterica subsp. enterica serovar Typhimurium. The note with it: CS009, 16 h. The essentials: as §1
For test [3] the test system is unchanged. In words: Antibacterial activity against bacterial sensory kinase PhoQ deficient Salmonella enterica serovar Typhimurium expressing PhoPQ operon after 16 hrs by modified twofold broth microdilution method. It counts as functional, Salmonella enterica subsp. enterica serovar Typhimurium. The essentials: as §1
The test system is the same in test [4]. In words: Antibacterial activity against bacterial sensory kinase PhoP deficient Salmonella enterica serovar Typhimurium CS053 after 16 hrs by modified twofold broth microdilution method. The note with it: CS053, 16 h. Type of test: functional, Salmonella enterica subsp. enterica serovar Typhimurium. The essentials:
as §1

The test system is the same in test [5]. In words: Antibacterial activity against bacterial sensory kinase PhoQ deficient Salmonella enterica serovar Typhimurium CS009 assessed as direct antimicrobial activity after 16 hrs by modified twofold broth microdilution method. Type of test: functional, Salmonella enterica subsp. enterica serovar Typhimurium. In a few lines:
as §1

Test [6] has the same test system. Put plainly: Antibacterial activity against bacterial sensory kinase PhoQ deficient Salmonella enterica serovar Typhimurium CS009 assessed as PhoQ-activating potential after 16 hrs by modified twofold broth microdilution method relative to wild type Salmonella enterica serovar Typhimurium ATCC 14028. Type of test: functional, Salmonella enterica subsp. enterica serovar Typhimurium. The essentials: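 PAP was calculated as MBC against wild-type ATCC 14028 minus MBC against PhoQ mutant CS009. Both MBCs came from the broth microdilution assay: 5 × 10^5 bacteria/ml in LB, 37°C for 16 h, spotting onto LB agar, no-growth endpoint, averaged over at least three trials.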

Test [7] deals with T1, Virulence sensor histidine kinase PhoQ (Salmonella typhimurium (strain LT2 / SGSC1412 / ATCC 700720)) (UniProt P0DM80).
T1 sequence (whole entry): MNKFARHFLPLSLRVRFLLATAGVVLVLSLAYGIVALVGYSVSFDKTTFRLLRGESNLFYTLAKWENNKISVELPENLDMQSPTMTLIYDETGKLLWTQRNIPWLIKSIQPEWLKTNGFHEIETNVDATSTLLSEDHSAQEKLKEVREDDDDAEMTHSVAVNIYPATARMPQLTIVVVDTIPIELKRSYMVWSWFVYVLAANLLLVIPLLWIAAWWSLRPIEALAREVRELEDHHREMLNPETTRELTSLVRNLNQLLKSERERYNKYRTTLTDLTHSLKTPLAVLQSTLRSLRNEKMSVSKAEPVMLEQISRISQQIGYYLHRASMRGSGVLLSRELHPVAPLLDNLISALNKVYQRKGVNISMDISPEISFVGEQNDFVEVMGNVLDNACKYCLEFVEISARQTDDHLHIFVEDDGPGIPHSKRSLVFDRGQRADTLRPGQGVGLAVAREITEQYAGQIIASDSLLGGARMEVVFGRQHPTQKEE
Put plainly: Activation of PhoQ in Salmonella enterica serovar Typhimurium CS102 expressing PhoN fusion protein assessed as initiation of acid phosphatase reporter enzyme expression at 1 ug/ml in presence of 1 mM magnesium. The conditions noted are these: Salmonella enterica subsp. enterica serovar Typhimurium. In a few lines: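 PhoPQ reporter strain CS102 (PhoQ-regulated acid phosphatase PhoN fusion) incubated in LB with peptide at 1 μg/ml plus 1 mM magnesium; acid phosphatase activity measured. Reference conditions were 50 μM MgCl2 (activating) and 5 mM MgCl2 (repressive). Mean of three replicate experiments.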

The test system of test [8] is Salmonella enterica subsp. enterica. Put plainly: Antibacterial activity against wild type Salmonella enterica serovar Typhimurium ATCC 14028 preincubated till 4 hrs at dosing schedule of 1 ug/ml at time zero, 1 ug/ml at 1st hr, 2 ug/ml at 2nd hr and final 4 ug/ml at 3rd hr assessed as increase in minimum bactericidal concentration measured after 16 hrs by modified twofold broth microdilution method in presence of 1 mM Mg2+ relative to naive unadapted bacteria. Type of test: functional, Salmonella enterica subsp. enterica serovar Typhimurium.

Test [9] shares this test system. Put plainly: Antibacterial activity against wild type Salmonella enterica serovar Typhimurium ATCC 14028 assessed as direct antimicrobial activity after 16 hrs by modified twofold broth microdilution method. It counts as functional, organism-based.
The test system is the same in test [10]. In words: Antibacterial activity against bacterial sensory kinase PhoP deficient Salmonella enterica serovar Typhimurium CS053 assessed as direct antimicrobial activity after 16 hrs by modified twofold broth microdilution method. It counts as functional, organism-based. The essentials: as §1
For test [11] the test system is unchanged. In words: Antibacterial activity against wild type Salmonella enterica serovar Typhimurium ATCC 14028 preincubated till 4 hrs at dosing schedule of 1 ug/ml at time zero, 1 ug/ml at 1st hr, 2 ug/ml at 2nd hr and final 4 ug/ml at 3rd hr measured after 16 hrs by modified twofold broth microdilution method in presence of 1 mM Mg2+. It counts as functional, organism-based.

For test [12] the test system is unchanged. Put plainly: Antibacterial activity against bacterial sensory kinase PhoQ deficient Salmonella enterica serovar Typhimurium CS009 by modified twofold broth microdilution method. It counts as functional, Salmonella enterica subsp. enterica serovar Typhimurium.
The test system is the same in test [13]. In words: Antibacterial activity against wild type Salmonella enterica serovar Typhimurium ATCC 14028 by modified twofold broth microdilution method. Type of test: functional, Salmonella enterica subsp. enterica serovar Typhimurium.

Consider `CC(C)C[C@H](NC(=O)[C@H](CCCCN)NC(=O)[C@H](CCC(N)=O)NC(=O)[C@H](CC(N)=O)NC(=O)[C@H](CC(C)C)NC(=O)[C@H](CC(=O)O)NC(=O)[C@H](CCC(=O)O)NC(=O)[C@@H]1CCCN1C(=O)[C@@H](NC(=O)[C@H](C)NC(=O)CN)[C@@H](C)O)C(=O)N[C@@H](CO)C(N)=O` (H-GATPEDLNQKLS-NH2), for which the MBC in test [1], in test [2], in test [3] and in test [4] was over 500 µg/mL throughout.

Turning to `CC[C@H](C)[C@H](NC(=O)[C@H](CCCCN)NC(=O)[C@@H](NC(=O)[C@@H](NC(=O)[C@H](CCCNC(=N)N)NC(=O)[C@H](C)NC(=O)[C@H](CC(C)C)NC(=O)[C@@H](N)CCCNC(=N)N)[C@@H](C)CC)C(C)C)C(=O)N[C@@H](CCCNC(=N)N)C(=O)N[C@H](C(=O)N[C@@H](C)C(=O)N[C@@H](CCCNC(=N)N)C(N)=O)C(C)C` (H-RLARIVKIRVAR-NH2), the MBC (as a rule, the smallest concentration meeting the test's criterion for killing) came to 68.8 µg/mL (≈ 47.5 µM) in [1], 13.1 µg/mL (≈ 9.04 µM) in test [2], 69 µg/mL (≈ 47.6 µM) in [3] and 13.3 µg/mL (≈ 9.17 µM) in [4]. Besides, the values for the Activity in test [5] and in test [6] were 13.1 µg/mL and 55.7 µg/mL, respectively. Also, in test [7], the outcome was Active. Besides, the “fold change (FC)” value in test [8] was “<=10”.

As for `CC[C@H](C)[C@H](NC(=O)[C@H](CCCNC(=N)N)NC(=O)[C@H](C)NC(=O)[C@H](CC(C)C)NC(=O)[C@@H](N)CCCNC(=N)N)C(=O)N[C@H](C(=O)N1CCC[C@H]1C(=O)N[C@H](C(=O)N[C@@H](CCCNC(=N)N)C(=O)N[C@H](C(=O)N[C@@H](C)C(=O)N[C@@H](CCCNC(=N)N)C(N)=O)C(C)C)[C@@H](C)CC)C(C)C` (H-RLARIVPIRVAR-NH2), the minimum bactericidal concentration (MBC) is over 500 µg/mL in [1], 46.7 µg/mL (≈ 32.9 µM) in test [2], over 500 µg/mL in [3] and 45.4 µg/mL (≈ 32 µM) in [4]. In test [5], the Activity was 46.7 µg/mL. Moreover, the result in [9] and in test [10] was inactive. Besides, the result in test [7] was Active.

Consider `CC[C@H](C)[C@H](NC(=O)[C@H](CCCNC(=N)N)NC(=O)[C@H](C)NC(=O)[C@H](CC(C)C)NC(=O)[C@@H](N)CCCNC(=N)N)C(=O)N[C@H](C(=O)N[C@H](C(=O)N[C@H](C(=O)N[C@@H](CCCNC(=N)N)C(=O)N[C@H](C(=O)N[C@@H](C)C(=O)NCC(N)=O)C(C)C)[C@@H](C)CC)C(C)C)C(C)C` (H-RLARIVVIRVAG-NH2), for which the MBC worked out at 31.4 µg/mL (≈ 23.8 µM) in test [1], 8.6 µg/mL (≈ 6.51 µM) in test [2], 34 µg/mL (≈ 25.7 µM) in [3] and 10.1 µg/mL (≈ 7.64 µM) in test [4]. Moreover, the Activity in test [5] is 8.6 µg/mL; in test [6], 22.8 µg/mL. In test [7], the result was Active.

For the compound `CC[C@H](C)[C@H](NC(=O)[C@H](CCCNC(=N)N)NC(=O)[C@H](C)NC(=O)[C@H](CC(C)C)NC(=O)[C@@H](N)CCCNC(=N)N)C(=O)N[C@H](C(=O)N[C@H](C(=O)N[C@H](C(=O)N[C@@H](CCCNC(=N)N)C(=O)N[C@H](C(=O)N[C@@H](C)C(=O)N[C@@H](CCCNC(=N)N)C(N)=O)C(C)C)[C@@H](C)CC)C(C)C)C(C)C` (H-RLARIVVIRVAR-NH2), the minimal bactericidal concentration (MBC) in test [1] worked out at 32.8 µg/mL (≈ 23.1 µM); in test [2] it was 6.2 µg/mL (≈ 4.36 µM); in test [3], 42.5 µg/mL (≈ 29.9 µM); in test [4], 6.5 µg/mL (≈ 4.57 µM). Moreover, the Activity in test [5] came to 6.2 µg/mL. For the same compound, in test [7], the result was Active.

`CC[C@H](C)[C@H](NC(=O)[C@H](CCCNC(=N)N)NC(=O)[C@H](CCCNC(=N)N)NC(=O)[C@H](CC(C)C)NC(=O)[C@@H](N)CCCNC(=N)N)C(=O)N[C@H](C(=O)N[C@H](C(=O)N[C@H](C(=O)N[C@@H](CCCNC(=N)N)C(=O)N[C@H](C(=O)N[C@@H](C)C(=O)N[C@@H](CCCNC(=N)N)C(N)=O)C(C)C)[C@@H](C)CC)C(C)C)C(C)C` (H-RLRRIVVIRVAR-NH2): the minimum bactericidal concentration (MBC) in test [1] is 11.5 µg/mL (≈ 7.64 µM); in test [2] it was 4.2 µg/mL (≈ 2.79 µM); in test [3], 30 µg/mL (≈ 19.9 µM); in [4], 3.8 µg/mL (≈ 2.52 µM). Moreover, the Activity in test [5] was found to be 4.2 µg/mL; in test [6] it was 7.3 µg/mL. In addition, the outcome in test [11] was Active. Further, in test [7], the result was inactive.

For `CC[C@H](C)[C@H](NC(=O)[C@H](CCCNC(=N)N)NC(=O)[C@H](Cc1c[nH]c2ccccc12)NC(=O)[C@H](CCCNC(=N)N)NC(=O)[C@@H](N)CCCNC(=N)N)C(=O)N[C@H](C(=O)N[C@H](C(=O)N[C@H](C(=O)N[C@@H](CCCNC(=N)N)C(=O)N[C@H](C(=O)N[C@@H](CCCNC(=N)N)C(=O)N[C@@H](CCCNC(=N)N)C(N)=O)C(C)C)[C@@H](C)CC)C(C)C)C(C)C` (H-RRWRIVVIRVRR-NH2), the MBC in test [1] came to 10 µg/mL (≈ 6.01 µM); in test [2] it was 5.7 µg/mL (≈ 3.43 µM); in test [3], 19 µg/mL (≈ 11.4 µM); in test [4] it was 6.4 µg/mL (≈ 3.85 µM). The Activity in [5] was found to be 5.7 µg/mL; in test [6] it was 34.3 µg/mL. For the same compound, the result in [7] was inactive.

With `CC1(C)S[C@@H]2[C@H](NC(=O)[C@H](N)c3ccccc3)C(=O)N2[C@H]1C(=O)O` [AMPICILLIN], the results for the MIC in test [12] and in test [13] were 8 µg/mL (≈ 22.9 µM) and 10 µg/mL (≈ 28.6 µM), respectively.

In the case of `CC1(C)S[C@@H]2[C@H](NC(=O)C(C(=O)O)c3ccccc3)C(=O)N2[C@H]1C(=O)O` (stereo not given in full) [CARBENICILLIN], the figures for the MIC in [12] and in test [13] were 8 µg/mL (≈ 21.1 µM) and 10 µg/mL (≈ 26.4 µM), respectively.

As for `CCn1cc(C(=O)O)c(=O)c2ccc(C)nc21` [NALIDIXIC ACID], the MIC in test [12] and in [13] was 3 µg/mL (≈ 12.9 µM) each time.

As for `CN(C)[C@@H]1C(O)=C(C(N)=O)C(=O)[C@@]2(O)C(O)=C3C(=O)c4c(O)cccc4[C@@](C)(O)[C@H]3C[C@@H]12` [TETRACYCLINE], the MIC in test [12] and in test [13] was 3 µg/mL (≈ 6.75 µM) throughout.

Turning to `COc1cc(Cc2cnc(N)nc2N)cc(OC)c1OC` [TRIMETHOPRIM], the minimum inhibitory concentration (MIC) in test [12] and in test [13] was 1 µg/mL (≈ 3.44 µM) in each case.

Regarding GENTAMICIN, the MIC in test [12] and in test [13] was 16 µg/mL in each case.
